miR-122 sensor = blocks miR-122 activity in Huh7 sensor cells. Huh7 miR-122 Renilla luciferase sensor, 48 h; neutral wells = 0, positive control = 100. activation (reporter increase), % at 12.5 µM. 340,000 tested, 0.3% active. AID 602342;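 active = mean replicate activation score at least 90 and every replicate individually at or above 90; inconclusive = only one of the two criteria met; inactive = neither criterion met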;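 note: higher luciferase means less miR-122 activity so hits act as miR-122 inhibitors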
Ecoli rRNA inh = selective bacterial rRNA inhibition in E. coli. E. coli WT GFP vs humanized-ribosome RFP mutants, fluorescence, 24 h; stronger effect = lower value; DMSO median 0, no signal -100. GFP signal change (wild-type ribosome), % (concentration not given with the values). 350,000 tested, 1.6% active;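 active = significant combined selectivity score with lowered wild-type GFP, culture density cut under 30%, mutant RFP and density less affected; inactive = any of these conditions unmet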
E-selectin induc = induces E-selectin expression in human endothelial cells; HUVEC E-selectin immunofluorescence imaging; normalized: neutral wells 0, TNF-alpha wells 100; activation, % at 7.58 µM; 260,000 tested, 0.37% active; AID 686992;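 active = mean E-selectin-positive cell signal at least 10% of the positive control, reached in at least 60% of replicates, without over 20% cell loss; inconclusive = no rule given, readout overlaps actives, possibly toxicity-flagged; inactive = the rest, including those meeting only one limit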
Target sequence (P16581 whole entry, looked up): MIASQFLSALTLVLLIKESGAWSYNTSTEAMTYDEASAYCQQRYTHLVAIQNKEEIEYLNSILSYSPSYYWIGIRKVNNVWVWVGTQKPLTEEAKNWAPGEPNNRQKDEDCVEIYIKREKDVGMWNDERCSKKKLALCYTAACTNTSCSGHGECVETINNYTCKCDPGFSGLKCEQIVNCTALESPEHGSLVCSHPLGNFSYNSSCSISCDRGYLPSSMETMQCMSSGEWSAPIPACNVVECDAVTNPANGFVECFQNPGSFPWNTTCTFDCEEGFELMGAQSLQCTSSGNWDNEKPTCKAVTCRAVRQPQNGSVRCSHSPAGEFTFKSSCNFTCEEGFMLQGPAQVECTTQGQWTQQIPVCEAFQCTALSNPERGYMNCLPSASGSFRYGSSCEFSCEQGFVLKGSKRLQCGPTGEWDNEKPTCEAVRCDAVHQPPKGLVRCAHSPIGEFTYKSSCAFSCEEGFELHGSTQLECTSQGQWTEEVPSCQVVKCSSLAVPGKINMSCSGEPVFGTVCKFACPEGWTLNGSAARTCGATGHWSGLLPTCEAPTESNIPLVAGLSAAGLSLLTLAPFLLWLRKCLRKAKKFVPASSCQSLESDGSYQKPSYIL
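Test system – human umbilical vein endothelial cells (HUVEC), E-selectin induction · Input – 3,000 HUVEC seeded per well · Buffer or medium – EGM-2, gelatin · Compound dosing – single-point compound dose · Detection – immunofluorescence imaging · Measure – percent E-selectin-positive cells · Controls – TNF-alpha high, DMSO low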
Cneo AK release = Cryptococcus neoformans lysis via adenylate kinase release; lysis activity, % at 15 µM; C. neoformans lysis, adenylate kinase release luminescence, 4 h; normalised: neutral wells 0, clomiphene wells 100; AID 651654; 360,000 tested, 0.2% active;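 active = mean lysis activity across replicates of at least 80%, whatever share of replicates individually reach that level; inactive = mean lysis activity below 80%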
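Signal: Adenylate kinase release luminescence | Assay system: Log-phase Cryptococcus neoformans yeast cells | Input: Cells at 5 × 10^6 per mL | Buffer or medium: Fresh YPD growth medium | Compound: Single dose | Schedule: Static 4 h at 37 °C with compound, 1 h detection | Controls: Clomiphene | Read-out: Luminescence rise reflecting yeast cell lysis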
DENV2 CPE = inhibitors of DENV2 cytopathic effect | CPE inhibition, % at 9.99 µM | 350,000 tested, 1.7% active | DENV2-infected cells, cytopathic effect rescue, plate reader | AID 651640; in the data active = CPE inhibition above about 20%, passing the limit was not always enough; inconclusive = no clear call, values can overlap the other calls; tested in BHK-21 cells;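 note: 0% = median of neutral control wells and 100% = median of positive control wells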
* hit, by the source's call; ? = inconclusive; . = not tested or not shown; ! = a repeat was not active; [ ] = dose if it differs, or a comment. Most compounds without a hit are left out; they make up all but 3.1% or so of the library.

SMILES | miR-122 sensor | Ecoli rRNA inh | E-selectin induc | Cneo AK release | DENV2 CPE
NNC(=O)CSCc1nc(-c2ccc(Cl)cc2)cs1 | 6 | -27* | 7 | -1 | 3
CO[C@H]1CN(C)C(=O)c2ccc(NC(=O)c3nc4ccccc4s3)cc2OC[C@@H](C)NC[C@H]1C | . | -3 | 0 | -1 | 1
S=C1N(c2ccccc2)C(c2ccc(Br)cc2)N2CCCN12 (stereo not drawn) | 6 | -13 | 0 | 2 | 42*
Cc1cc(/C=C2/NC(=O)NC2=O)c(C)n1-c1ccncc1 | 1 | -28* | 4 | 1 | -5
CN1c2ccc(-c3ccccc3F)cc2[C@H]2[C@H](CCN2C(=O)CN2CCOCC2)[C@@H]1CO | -1[16.7 µM] | -1 | 0 | -8 | -5
COc1ccc(COC(=O)C2=C(C)NC(=O)NC2c2ccc(OC)c(OC)c2)cc1 (stereo not drawn) | -14 | -16 | . | -1 | -1
CN(C)CC(=O)N1[C@H](C#N)[C@H](c2ccc(C#CC3CCCCC3)cc2)[C@@H]1CO | . | -57 | 0 | 0 | 40*
CC(C)NC(=O)N(C)C[C@H]1Oc2c(N)cccc2C(=O)N(C)C[C@H]1C | . | 3 | . | . | .
C[C@H](CO)N1C[C@H](C)[C@@H](CN(C)Cc2ccc(F)cc2)OCc2ccccc2-c2c(n(C)c3ccccc23)C1=O | . | -27 | . | . | .
Fc1cccc(Cn2cc(C(=S)N3CCOCC3)c3ccccc32)c1 | 176* | -15 | . | . | 10
CCCNC(=O)N1CC2(CCN(CC3CCCC3)CC2)c2c([nH]c3cc(OC)ccc23)[C@H]1CO | . | 3 | 0 | . | 0
O=C(Nc1ccc(N2CCN(C(=O)c3ccccc3)CC2)cc1)c1ccc(Br)o1 | 10 | . | . | 6 | .
CC(C)N(CCC#N)C(=O)Nc1ccc2c(c1)CCO2 | . | 17 | 74* | . | 0
Cc1ccc(NC(=O)c2ccc(CSc3ccccn3)cc2)c(O)c1 | . | -36* | 1 | . | -6
CCCN1[C@@H]2c3ccc(C4=CCCC4)c(=O)n3C[C@H]1[C@H](CO)[C@H]2C(=O)NCc1ccccn1 | 32[16.7 µM] | -3 | 0 | 3 | 12
C[C@@H]1CN([C@@H](C)CO)C(=O)Cc2cc(N(C)C)ccc2O[C@H]1CN(C)C(=O)Nc1ccc2c(c1)OCO2 | 6[16.7 µM] | 0 | . | -6 | 30*
COc1cccc(-c2ccc([C@@H]3[C@@H](CO)N4CCCCN(CC5CC5)C[C@H]34)cc2)c1 | 1[16.7 µM] | -3 | 0 | -3 | 43*
O=C1/C(=C\c2ccc(O)c(O)c2)SC(=S)N1Cc1ccccc1 | -21 | -20 | 0 | -1 | 3
C[C@@H]1CN([C@@H](C)CO)C(=O)c2cc(NC(=O)Nc3cccc4ccccc34)ccc2O[C@@H](C)CCCCO[C@H]1CN(C)CC1CCCCC1 | -30[16.7 µM] | -1 | 1 | -2 | 28*
C[C@H]1CCCCO[C@H](CN(C)C(=O)C2CCCCC2)[C@@H](C)CN([C@@H](C)CO)C(=O)c2cc(NC(=O)Nc3ccccc3)ccc2O1 | -5[16.7 µM] | 1 | 2 | 3 | -4
Cc1nnc(NC(=O)c2ccc(-c3ccc([N+](=O)[O-])cc3)o2)s1 | -1 | -1 | -4 | 8 | 0
COc1ccc(-c2cnc3c(c2)C(=O)N([C@@H](C)CO)C[C@H](C)[C@@H](CN(C)Cc2ccc(C(=O)O)cc2)O3)cc1 | 1[16.7 µM] | -1 | 0 | 0 | ?
CCCCCC(=O)N1C[C@@H](O)[C@H](n2cc(COC(=O)c3ccccc3)nn2)C[C@@H]1c1ccc(C)cc1 | -2 | -3 | 0 | . | 74*
COc1ccc2c3c([nH]c2c1)[C@@H](CO)N(Cc1ccc(F)cc1)CC31CCN(C(=O)NC(C)C)CC1 | . | 3 | 0 | . | 9
Oc1ccc(-c2nc3cnccn3c2Nc2ccc3c(c2)OCCO3)cc1 | -1 | -5 | 0 | -3 | 2
SMILES | miR-122 sensor | Ecoli rRNA inh | E-selectin induc | Cneo AK release | DENV2 CPE
CCOc1cc(N2CCOCC2)c(OCC)cc1NS(=O)(=O)c1ccc(Cl)s1 | 113* | . | . | 2 | .
O=C1N[C@H](Cc2ccccc2)COCc2cn(nn2)CC[C@@H]1Cc1cccc(Cl)c1 | . | 1 | . | . | .
Cc1noc(C)c1S(=O)(=O)Nc1ccc2c(c1)C(=O)N([C@@H](C)CO)C[C@@H](C)[C@H](CN(C)C(=O)C1CCCCC1)OCCCC[C@H](C)O2 | -7[16.7 µM] | 0 | 0 | -1 | -2
COc1cc([N+](=O)[O-])ccc1NC(=O)CCCOc1ccccc1 | -2 | . | . | 0 | .
C[C@H]1CN([C@@H](C)CO)C(=O)c2cccc(NS(=O)(=O)c3cn(C)cn3)c2O[C@H]1CN(C)S(=O)(=O)c1ccc(Cl)cc1 | 2[16.7 µM] | 3 | 0 | 4 | -8
COCC(=O)N(C)C[C@@H]1Oc2ncc(-c3ccccc3F)cc2C(=O)N([C@@H](C)CO)C[C@H]1C | . | 1 | 0 | 0 | 1
C[C@H](CO)N1C[C@H](C)[C@@H](CN(C)Cc2ccccc2)OCCCC[C@H](C)Oc2ccc(NC(=O)NC3CCCCC3)cc2C1=O | 2[16.7 µM] | -2 | 0 | 52 | 5
O=C(OCc1ccccn1)c1ccc(COc2ccc3ccccc3c2)o1 | -1 | -26* | . | -2 | 1
CN(C)CCC(=O)C(Cc1ccccc1)c1ccccc1 (stereo not drawn) | 5 | 5 | 0 | -2 | -4
N/C(=N\OC(=O)Nc1cccc(C(F)(F)F)c1)c1ccno1 | 1 | -51* | 0 | 6 | 0
CCOC(=O)c1c(-c2ccc(-c3ccccc3)cc2)csc1NC(=O)CNCCN(C)C | -4 | -59 | 2 | 85* | 17
CCCS(=O)(=O)N1CCCC(C(=O)NCCc2cccc(C)c2)C1 (stereo not drawn) | -2 | -2 | 0 | -3 | 27*
COc1ccc2c3c([nH]c2c1)[C@@H](CO)N(Cc1ccccc1)CC31CN(C(=O)c2cccnc2)C1 | . | -4 | -1 | . | -8
COc1ccc(-n2c(C)c(C(C)=O)c3cc(OCC(N)=O)ccc32)cc1 | -6 | -16 | -2 | -2 | 5
O=C(NC[C@@H]1N[C@@H](CO)[C@@H]1c1ccccc1)c1ccccc1F | 50[16.7 µM] | 0 | 0 | 2 | 29*
CCC1C(c2ccccc2)N(C)C(c2ccccc2)CC1(O)c1ccccc1 (stereo not drawn) | . | -56 | . | . | .
CC(C)NC(=O)N(C)C[C@H]1Oc2ccc(NC(=O)CCN3CCOCC3)cc2C(=O)N([C@H](C)CO)C[C@H]1C | -11[16.7 µM] | -2 | 26 | -2 | 5
C[C@@H]1CN([C@H](C)CO)C(=O)c2cc(NC(=O)Cc3cn(C)c4ccccc34)ccc2O[C@@H]1CN(C)S(=O)(=O)c1ccc(Cl)cc1 | 101*[16.7 µM] | -2 | 0 | -3 | 16
O=C1/C(=C\c2cccc(O)c2)SC(=S)N1Cc1ccccc1 | -10 | -20* | 2 | 46 | -3
CN(C(=O)c1cccc(NC(=O)Cc2ccc(NC(=O)C3CCN(C(=O)C4CC4)CC3)cc2)c1)C1CCCC1 | . | 3 | 0 | 2 | 47*
CCCC/C(O)=C1\C(=O)CCCC1=NCCc1c(C)[nH]c2ccccc12 | . | -23* | . | . | 8
Cc1ccc(NC(=O)COC(=O)c2ccccc2Cl)cc1S(=O)(=O)N(C)C | 3 | -34* | 0 | . | 0
